Results from paper PMC3149718 (Molecular and cellular biochemistry, 2011).
Where a chain is given by its changes, count along the chain named.

T1: Cy3-labeled CPTI WT 89-residue peptide (Rattus norvegicus, UniProt P32198)
T1 sequence (P32198 381-469): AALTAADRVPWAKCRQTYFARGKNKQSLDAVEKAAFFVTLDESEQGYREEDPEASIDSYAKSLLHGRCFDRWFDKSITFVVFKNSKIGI

T2: Cy3-labeled W391A 89-residue CPTI peptide (Rattus norvegicus, UniProt P32198, W391A)
T2 sequence (P32198 381-469 W391A): T1 sequence (P32198 381-469) with W11A

T3: Cy3-labeled W452A 89-residue CPTI peptide (Rattus norvegicus, UniProt P32198, W452A)
T3 sequence (P32198 381-469 W452A): T1 sequence (P32198 381-469) with W72A

T4: wild-type CPTI in mitochondria from yeast (Rattus norvegicus, UniProt P32198)
T4 sequence (P32198 1-773): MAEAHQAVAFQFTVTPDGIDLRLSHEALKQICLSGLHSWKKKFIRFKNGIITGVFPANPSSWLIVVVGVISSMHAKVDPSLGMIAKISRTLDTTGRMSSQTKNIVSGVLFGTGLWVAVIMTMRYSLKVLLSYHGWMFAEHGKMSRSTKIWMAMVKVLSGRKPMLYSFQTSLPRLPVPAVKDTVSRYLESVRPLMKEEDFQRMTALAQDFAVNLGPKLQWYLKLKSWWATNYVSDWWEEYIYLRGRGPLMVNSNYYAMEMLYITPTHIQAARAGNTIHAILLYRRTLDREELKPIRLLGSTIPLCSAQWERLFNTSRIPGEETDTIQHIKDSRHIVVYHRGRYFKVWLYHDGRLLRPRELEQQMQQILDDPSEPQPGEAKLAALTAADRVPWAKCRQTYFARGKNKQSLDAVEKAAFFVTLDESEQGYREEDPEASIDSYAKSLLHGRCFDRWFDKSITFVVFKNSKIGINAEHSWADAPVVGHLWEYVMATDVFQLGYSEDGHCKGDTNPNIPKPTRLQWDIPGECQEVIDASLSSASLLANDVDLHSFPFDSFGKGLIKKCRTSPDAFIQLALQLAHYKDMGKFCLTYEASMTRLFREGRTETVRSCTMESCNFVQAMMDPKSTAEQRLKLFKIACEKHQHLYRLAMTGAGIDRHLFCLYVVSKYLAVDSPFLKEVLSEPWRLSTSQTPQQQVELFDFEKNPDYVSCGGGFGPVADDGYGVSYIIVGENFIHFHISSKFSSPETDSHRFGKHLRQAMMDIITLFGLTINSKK

T5: W391A mutant CPTI in mitochondria from yeast (Rattus norvegicus, UniProt P32198, W391A)
T5 sequence (P32198 1-773 W391A): T4 sequence (P32198 1-773) with W391A

T6: W452A mutant CPTI in mitochondria from yeast (Rattus norvegicus, UniProt P32198, W452A)
T6 sequence (P32198 1-773 W452A): T4 sequence (P32198 1-773) with W452A

B1: ACBP: Mouse recombinant acyl CoA binding protein (protein)
chain: MSQAEFDKAAEEVKRLKTQPTDEEMLFIYSHFKQATVGDVNTDRPGLLDLKGKAKWDSWNKLKGTSKESAMKTYVEKVDELKKKYGI
modifications: Cy5 dye, approximately 1 dye per protein molecule (in the FRET assay only; unlabelled in circular dichroism)
B2: SCP-2: Human recombinant sterol carrier protein-2 (protein, UniProt P22307 1-547, looked up)
Sterol carrier protein 2: MSSSPWEPATLRRVFVVGVGMTKFVKPGAENSRDYPDLAEEAGKKALADAQIPYSAVDQACVGYVFGDSTCGQRAIYHSLGMTGIPIINVNNNCATGSTALFMARQLIQGGVAECVLALGFEKMSKGSLGIKFSDRTIPTDKHVDLLINKYGLSAHPVAPQMFGYAGKEHMEKYGTKIEHFAKIGWKNHKHSVNNPYSQFQDEYSLDEVMASKEVFDFLTILQCCPTSDGAAAAILASEAFVQKYGLQSKAVEILAQEMMTDLPSSFEEKSIIKMVGFDMSKEAARKCYEKSGLTPNDIDVIELHDCFSTNELLTYEALGLCPEGQGATLVDRGDNTYGGKWVINPSGGLISKGHPLGATGLAQCAELCWQLRGEAGKRQVPGAKVALQHNLGIGGAVVVTLYKMGFPEAASSFRTHQIEAVPTSSASDGFKANLVFKEIEKKLEEEGEQFVKKIGGIFAFKVKDGPGGKEATWVVDVKNGKGSVLPNSDKKADCTITMADSDFLALMTGKMNPQSAFFQGKLKITGNMGLAMKLQNLQLQPGNAKL
modifications: Cy5 label

What was measured:
[1] = biological target: T1, Cy3-labeled CPTI WT 89-residue peptide; assay: FRET between Cy3-labeled CPTI peptide and Cy5-labeled LCFA-CoA binding proteins; details: Cy5-labeled acceptor protein
[2] = biological target: T2, Cy3-labeled W391A 89-residue CPTI peptide; assay: as above; details: donor Cy3-W391A, Cy5-labeled acceptor protein
[3] = biological target: T3, Cy3-labeled W452A 89-residue CPTI peptide; assay: as above; details: donor Cy3-W452A, Cy5-labeled acceptor protein
[4] = biological target: T4, wild-type CPTI in mitochondria from yeast; assay: CPTI activity assay; type: biochemical
How it was run: (§1)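 Mitochondria isolated from yeast strains expressing wild-type or mutant CPTI were assayed by forward exchange with L-[methyl-3H]carnitine at a fixed 1.0 mM carnitine, using 150 µg mitochondrial protein. […] Incubation was 5 min at 30°C and was stopped with 6% perchloric acid. Values are mean ± SE.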

[5] = biological target: T5, W391A mutant CPTI in mitochondria from yeast; assay: CPTI activity assay; type: biochemical
How it was run: as §1

[6] = biological target: T6, W452A mutant CPTI in mitochondria from yeast; assay: CPTI activity assay; type: biochemical
How it was run: as §1

[7] = donor protein 15uM, palmitoyl-CoA to protein molar ratio 7.41
[8] = donor protein 30uM, palmitoyl-CoA to protein molar ratio 3.70
[9] = donor protein 60uM, palmitoyl-CoA to protein molar ratio 1.85

| Molecule | Sensitized Emission Kd ([1]; donor Cy3-CPTI WT 30 nM, PBS 24°C) | Sensitized Emission R (intermolecular distance) ([1]; donor Cy3-CPTI WT) [Å] | Sensitized Emission R (intermolecular distance) [2] [Å] | Sensitized Emission R (intermolecular distance) [3] [Å] | CPTI activity, WT [4, 7] [nmol/min/mg] | CPTI activity, WT [4, 8] [nmol/min/mg] | CPTI activity, WT [4, 9] [nmol/min/mg] | CPTI activity, W391A [5, 7] [nmol/min/mg] | CPTI activity, W391A [5, 8] [nmol/min/mg] | CPTI activity, W391A [5, 9] [nmol/min/mg] | CPTI activity, W452A [6, 7] [nmol/min/mg] | CPTI activity, W452A [6, 8] [nmol/min/mg] | CPTI activity, W452A [6, 9] [nmol/min/mg] |
| --- | --- | --- | --- | --- | --- | --- | --- | --- | --- | --- | --- | --- | --- |
| CytoC: Cytochrome C purchased from Sigma Aldrich, used as control protein [reference compound] | no FRET or binding was observed | – | – | – | – | – | – | – | – | – | – | – | – |
| B1 | – | 56 ± 1 | 65 ± 1 | 65.8 ± 0.2 | 31.8 ± 2.1 | 27.6 ± 2.4 | 13.2 ± 0.1 | 3.3 ± 0.1 | 4.5 ± 0.9 | 5.7 ± 0.1 | 0.7 ± 0.2 | 0.8 ± 0.2 | 1.3 ± 0.1 |
| B2 | – | – | – | – | 31.7 ± 1.1 | 26.1 ± 1.1 | 16.5 ± 0.1 | 4.7 ± 0.1 | 5.7 ± 0.2 | 4.5 ± 0.1 | 0.8 ± 0.2 | 1.2 ± 0.2 | 0.9 ± 0.2 |
